We go through four compounds from ChEMBL document CHEMBL1130202, “Biologically active heteroarotinoids exhibiting anticancer activity and decreased toxicity” (J Med Chem, 1997).

Data set [1] deals with Mus musculus. The data set can be described thus: Effect of compound on Spleen to body weight ratios in mice at 0.2 mg/kg/day dose on day 65; dead by day 65. It counts as functional, organism-based. The method, boiled down: (§1)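 Male B6D2F1 mice dosed daily by gavage with compound in corn oil; vehicle 1 (corn oil) controls run to termination on day 65. Low, mid 1, mid 2 and high dose groups, with dosage increases partway through the study. Organ-to-body weight ratios (×1000) taken at necropsy on day 65, reported as mean ± SD for 4 to 8 animals and as % difference from vehicle.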

In data set [2] the test system is Mus musculus. As to the kind of experiment: Effect of compound on Spleen to body weight ratios in mice at 0.8 mg/kg/day dose on day 65; dead by day 65. In kind it is functional, organism-based. The gist of the method:
as §1

Data set [3] concerns Mus musculus. As to the kind of experiment: Effect of compound on adrenal to body weight ratios in mice at 0.2 mg/kg/day dose; all the animals died by day 65. It counts as functional, organism-based.
For data set [4], the system named is Mus musculus. As to the kind of experiment: Total dose of 10% weight loss in mice at 0.05 mg/kg/day. It counts as functional.
Data set [5] relates to Mus musculus. The data set can be described thus: Alopecia observed at 0.01 mg/kg/day dose in mice with hypervitaminosis; 6/8. It counts as functional, organism-based.
The subject of data set [6] is Mus musculus. As to the kind of experiment: Effect of compound on thymus to body weight ratios in mice at 0.4 mg/kg/day dose; all the animals died by day 65. It counts as functional, organism-based. The method, boiled down:
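Male B6D2F1 mice were dosed daily by gavage in corn oil, with TTNPB given at 0.1–0.8 or 0.01/0.05 mg/kg/day. Thymus-to-body weight ratio (×1000) was taken at necropsy on day 65 against vehicle 1, or on day 25 for the 0.01/0.05 groups against vehicle 2. Mean ± SD of 4–8 animals, reported as % difference from vehicle.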

The test system of data set [7] is Mus musculus. The data set can be described thus: Avoiding pressure on limbs at 0.01 mg/kg/day dose in mice hypervitaminosis; 0/16. The note with it: Limb. It counts as functional, organism-based.
Data set [8] relates to Mus musculus. The data set can be described thus: Avoiding pressure on limbs at 0.4 mg/kg/day dose in mice with hypervitaminosis; 0/16. In kind it is functional, organism-based. The note with it: Limb.
Data set [9] concerns Mus musculus. The data set can be described thus: Enlarged lymph in gross pathological observations with hypervitaminosis A in mice at 0.05 mg/kg/day dose with gross observations/total number of animals in group; 8/8. In kind it is functional, organism-based.
Data set [10] has as its system Mus musculus. As to the kind of experiment: Enlarged spleen in Gross pathological observations with hypervitaminosis A at 0.01 mg/kg/day dose with gross observations/total number of animals in group; 5/8. It counts as functional, organism-based.
Data set [11] concerns Mus musculus. As to the kind of experiment: Enlarged spleen in gross pathological observations with hypervitaminosis A at 0.05 mg/kg/day dose with gross observations/total number of animals in group; 5/8. In kind it is functional, organism-based.
The test system of data set [12] is Mus musculus. As to the kind of experiment: Skin scaling at 0.2 mg/kg/day in mice with hypervitaminosis; 14/16. It counts as functional, organism-based.
Data set [13] has as its system Mus musculus. As to the kind of experiment: Skin scaling at 0.8 mg/kg/day in mice with hypervitaminosis; 12/16. In kind it is functional, organism-based.
Data set [14] deals with Mus musculus. The data set can be described thus: Approximate day to determine 10% weight loss in mice at 0.01 mg/kg/day. In kind it is functional. The gist of the method: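 Male B6D2F1 mice dosed daily by gavage in corn oil; body weights followed to termination (day 65, or day 25 for TTNPB 0.01/0.05 mg/kg/day groups) and compared with the matching vehicle group. Value is approximate day of onset of 10% body weight reduction versus vehicle.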

Data set [15] has as its system Mus musculus. As to the kind of experiment: Calculated 30-day maximally tolerated dose based on 10% weight loss in mice at 0.01 mg/kg/day. It counts as functional.
A short description of data set [16]: Mortality rate in mice at 0.1 mg/kg/day; range (12-24). The settings on record: mouse, in vivo. In kind it is ADME, organism-based. The gist of the method:
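Male B6D2F1 mice given compound daily by gavage in corn oil at the stated dose levels, with corn oil vehicle controls. Deaths counted as animals found dead or sacrificed moribund, with day(s) of death recorded. Heteroarotinoid groups ran to day 65 and low-dose reference groups to day 25.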

The subject of data set [17] is Mus musculus. As to the kind of experiment: Enlarged spleen in Gross pathological observations with hypervitaminosis A in mice at 0.4 mg/kg/day dose with gross observations/total number of animals in group; 0/16. In kind it is functional, organism-based.
In data set [18] the test system is Mus musculus. As to the kind of experiment: Fracture incidents in mouse at 0.1 mg/kg/day.
Data set [19] relates to Mus musculus. The data set can be described thus: Fracture incidents in mouse at 0.01 mg/kg/day; 1/7.
The test system of data set [20] is Mus musculus. As to the kind of experiment: Fracture incidents in mouse at 0.05 mg/kg/day; 7/8.
Data set [21] has as its system Mus musculus. The data set can be described thus: Fracture incidents in mouse at 0.4 mg/kg/day; 3/12.
The subject of data set [22] is Mus musculus. The data set can be described thus: Average number of fractures per mouse at 0.1 mg/kg/day.
The species named for data set [23] is Mus musculus. As to the kind of experiment: Enlarged lymph in gross pathological observations in mice with hypervitaminosis A at mid dose 1 with gross observations/total number of mice in group; 0/16. In kind it is functional, organism-based.
Data set [24] is filed under the species Mus musculus. As to the kind of experiment: Alopecia in mice observed at mid dose 1 with Hypervitaminosis; 1/16. It counts as functional, organism-based.
Data set [25] is filed under the species Mus musculus. The data set can be described thus: Alopecia in mice observed at mid dose 2 with Hypervitaminosis; 1/16. It counts as functional, organism-based.
The species entered for data set [26] is Mus musculus. As to the kind of experiment: Enlarged lymph in gross pathological observations in mice with hypervitaminosis A at mid dose 2 with gross observations/total number of mice in group; 2/16. It counts as functional, organism-based.
The species entered for data set [27] is Mus musculus. The data set can be described thus: Enlarged spleen in Gross pathological observations in mice with hypervitaminosis A at mid dose 1 with gross observations/total number of mice in group; 0/16. In kind it is functional, organism-based.
The species named for data set [28] is Mus musculus. As to the kind of experiment: Fracture incidence in mouse at high dose; 2/8.
The species named for data set [29] is Mus musculus. The data set can be described thus: Alopecia in mice observed at low dose with Hypervitaminosis; 0/16. It counts as functional, organism-based.
For data set [30], the species on record is Mus musculus. As to the kind of experiment: Alopecia in mice observed at high dose with Hypervitaminosis; 4/16. It counts as functional, organism-based.
Data set [31] is filed under the species Mus musculus. As to the kind of experiment: Avoiding pressure on limbs in mice at high dose with Hypervitaminosis; 4/16. It counts as functional, organism-based. The settings on record: Limb.
The species named for data set [32] is Mus musculus. The data set can be described thus: Enlarged lymph in gross pathological observations in mice with hypervitaminosis A at mid dose 1 with gross observations/total number of mice in group; 2/16. In kind it is functional, organism-based.
For data set [33], the species on record is Mus musculus. The data set can be described thus: Enlarged lymph in gross pathological observations in mice with hypervitaminosis A at mid dose 2 with gross observations/total number of mice in group; 1/16. It counts as functional, organism-based.
Data set [34] is filed under the species Mus musculus. The data set can be described thus: Skin scaling in mice at mid dose 1 with Hypervitaminosis; 0/16. It counts as functional, organism-based.
Data set [35] is filed under the species Mus musculus. The data set can be described thus: Skin scaling in mice at high dose with Hypervitaminosis; 2/16. It counts as functional, organism-based.
The species named for data set [36] is Mus musculus. As to the kind of experiment: Fracture incidence in mouse at high dose; 3/8.
Data set [37] is filed under the species Mus musculus. As to the kind of experiment: Effect of compound on serum Alkaline phosphatase levels in mice at mid dose 2 on day 29. In kind it is functional. The gist of the method: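 Male B6D2F1 mice dosed daily by oral gavage in corn oil at low, mid 1, mid 2 or high dose. Blood sampled on set days (8, 29, 36, 65) for clinical chemistry, serum alkaline phosphatase and triglycerides. Group mean ± SD reported as % relative to vehicle 1; significance p < 0.05 versus corn oil vehicle.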

The species entered for data set [38] is Mus musculus. As to the kind of experiment: Enlarged lymph in gross pathological observations in mice with hypervitaminosis A at mid dose 2 with gross observations/total number of mice in group; 8/16. In kind it is functional, organism-based.
Data set [39] is filed under the species Mus musculus. As to the kind of experiment: Enlarged spleen in Gross pathological observations in mice with hypervitaminosis A at high dose with gross observations/total number of mice in group; 4/16. In kind it is functional, organism-based.
Data set [40] is filed under the species Mus musculus. The data set can be described thus: Enlarged spleen in Gross pathological observations in mice with hypervitaminosis A at mid dose 1 with gross observations/total number of mice in group; 5/16. It counts as functional, organism-based.
Data set [41] is filed under the species Mus musculus. The data set can be described thus: Effect of compound on adrenal to body weight ratios in mice at high dose on day 65; all the animals died by day 65. It counts as functional, organism-based. The gist of the method:
as §1

The species named for data set [42] is Mus musculus. The data set can be described thus: Fracture incidence in mouse at high dose; 4/7.

SMILES strings stand for the structures. The source made the active and inactive calls. No cut-off for these calls is given here.

Consider `C/C(=C\c1ccc(C(=O)O)cc1)c1ccc2c(c1)C(C)(C)CCC2(C)C`, for which the Activity result with Mus musculus [1] was “Toxic”; in the data set with Mus musculus [2], “Toxic”; in the data set on Mus musculus [3], “Toxic”; in the data set with Mus musculus [6], “Toxic”; in the data set with Mus musculus [10], “Weak activity”; in the data set with Mus musculus [11], “Weak activity”. For the same compound, the Activity with Mus musculus [14] is >25; in the data set on Mus musculus [18] it was 5.7; in the data set on Mus musculus [21], “Weak activity”; with Mus musculus [22], 2. In the data set on Mus musculus [4], the Dose is 0.4 mg/kg. Besides, the outcome in the data set on Mus musculus [5], with Mus musculus [9], in the data set on Mus musculus [12], with Mus musculus [13] and in the data set with Mus musculus [20] was Active. The result with Mus musculus [7], in the data set with Mus musculus [8], in the data set with Mus musculus [17] and in the data set on Mus musculus [19] was inactive. For the same compound, in the data set with Mus musculus [15], the Max tolerated dose is >8 µg/kg. The Mortality in data set [16] was 7 day of death.

For `CC(/C=C/C=C(\C)c1ccc2c(c1)C(C)(C)CCS2)=C\C(=O)O`, the result in the data set filed under Mus musculus [23], in the data set listed under Mus musculus [24], in the data set filed under Mus musculus [25], in the data set listed under Mus musculus [26] and in the data set filed under Mus musculus [27] was inactive. The Activity result in the data set listed under Mus musculus [28] was “Weak activity”.

`CC(/C=C/C=C(\C)c1ccc2c(c1)C(C)(C)CCO2)=C\C(=O)O`: the result in the data set filed under Mus musculus [29], in the data set filed under Mus musculus [32], in the data set listed under Mus musculus [33], in the data set listed under Mus musculus [34] and in the data set listed under Mus musculus [35] was inactive. Besides, the Activity result in the data set filed under Mus musculus [30], in the data set filed under Mus musculus [31] and in the data set listed under Mus musculus [36] was “Weak activity” in each case.

`C/C(=C\c1ccc(C(=O)O)cc1)c1ccc2c(c1)C(C)(C)CCO2`: the Activity was 106.3 in the data set listed under Mus musculus [37]; “Weak activity” in the data set filed under Mus musculus [38]; “Weak activity” in the data set filed under Mus musculus [39]; “Weak activity” in the data set listed under Mus musculus [40]; “Toxic” in the data set listed under Mus musculus [41]; “Weak activity” in the data set listed under Mus musculus [42].
